Compounds with a hit are over-represented: about 3.9% of the library has one in this group of screens.
697 NFkB inh: inhibitors of the PMA/ionomycin-induced NF-kB reporter in 697 B cells; 697 B-cell NF-kB luciferase reporter, 16 h; inhibition, % at 4 µM; 330,000 compounds, 0.33% hits; in the data active = inhibition above about 35%
CHOP UPR activ: apoptotic UPR (CHOP) activation; CHO-CHOP luciferase reporter, luminescence; percent of tunicamycin response over DMSO baseline; activation, % at 10 µM; 330,000 compounds, 0.34% hits;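 active = at 10 µM dose, activation of 40% or more, normalized to positive control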;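 also: 100% = tunicamycin at 10 µg/mL and 0% = DMSO alone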
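Material: CHO-CHOP cells, stable luciferase reporter of PERK-eIF2a-CHOP signalling; quantity: 500 reporter cells seeded per well; buffer or medium: F12 medium containing 10% fetal bovine serum; compound: one dose, 10 µM in 0.5% DMSO; incubation: 6 h compound treatment, 37 °C; measured by: Steady-Glo luciferase luminescence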
Gli-Sufu antag: antagonists of Gli-Sufu signaling; Sufu-KO-LIGHT fibroblasts, Gli luciferase reporter luminescence; 340,000 compounds, 0.74% hits; inhibition, % at 5 µM; AID 588413;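 active = inhibition above about 55%, limit read from the data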;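 also: 0% = DMSO-treated cells and 100% = wells with medium but no cells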
CHOP inhibitor: inhibitors of CHOP induction in ER stress response; CHO-K1 CHOP-promoter luciferase, tunicamycin-induced, 15-18 h; inhibition, % at 10 µM; 220,000 compounds, 3.8% hits;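 active = compounds that reduced the stress-induced luciferase reporter signal by more than about 70% of percent inhibition, limit read from the data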;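 also: 0% = tunicamycin plus vehicle and 100% = wells without tunicamycin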
XBP1 UPR activ: activators of adaptive arm of unfolded protein response (XBP1). activation, % at 20 µM. CHO-XBP1 luciferase reporter, IRE1-XBP1 UPR activation, luminescence; percent of tunicamycin response, DMSO as zero. AID 463104. 330,000 compounds, 0.33% hits;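 active = versus positive control, 20 µM dose yields 30% or more activation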;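 also: 100% = tunicamycin at 10 µg/mL and 0% = DMSO only wells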
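Assay system: IRE1-XBP1 luciferase reporter CHO line. Input: 1000 cells/well. Buffer or medium: F12 with 10% serum. Doses: 20 µM, 1% DMSO. Times: overnight seeding at 37 °C, 6 h compound treatment at 37 °C. Technique: Steady-Glo luciferase glow luminescence, 10 min after reagent addition.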
Jurkat NFkB inh: inhibitors of the PMA/ionomycin-induced NF-kB reporter in Jurkat cells; PMA/ionomycin-induced NF-kB luciferase reporter, luminescence; inhibition, % at 4 µM; 330,000 compounds, 0.53% hits; AID 435003; in the data active = inhibition above about 50%
CHOP confirm: confirmation of CHOP induction inhibitors. inhibition, % at 10 µM. shares compounds with CHOP inhibitor. 2,100 compounds, 45% hits. CHO-CHOP promoter luciferase reporter, tunicamycin-induced, luminescence;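 active = mean of three repeat readings of reporter signal inhibition above a set limit, cut at about 70% in these data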;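 also: 0% = tunicamycin plus vehicle and 100% = wells lacking tunicamycin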
* marks the source's active call; other numbers are inactive results; nt = no result given.

SMILES | 697 NFkB inh | CHOP UPR activ | Gli-Sufu antag | CHOP inhibitor | XBP1 UPR activ | Jurkat NFkB inh | CHOP confirm
Fc1cccc(-c2nnn3c2nc(Cl)c2ccccc23)c1 | nt | nt | 8 | 103* | nt | nt | 127*
CC1(C)C(=O)Nc2ccccc2N1C(=O)COc1ccccc1C#N | 18 | -3 | 4 | nt | -4 | 2 | nt
CCC(=O)NNC(=O)c1c(O)c2ccccc2[nH]c1=O | 19 | 0 | 2 | 22 | -4 | 7 | nt
COc1cccc(CNC(=O)C2CCC(CNc3nc(=S)[nH]c4ccccc34)CC2)c1 (configuration not stated) | -12 | 0 | 11 | 70 | 4 | 12 | nt
CCOC(=O)CCCCC(=O)c1[nH]c(=O)[nH]c1CSc1nnc2c3cc(Br)ccc3n(C)c2n1 | 7 | -1 | nt | 103* | 2 | -4 | 6
c1ccc(-c2cncn2-c2ccccc2)cc1 | -18 | 0 | -11 | nt | 4 | 1 | nt
CCc1ccc(S(=O)(=O)/N=C2/C=C(Sc3ncn[nH]3)C(=O)c3ccccc32)cc1 | nt | nt | 1 | 108* | nt | nt | -141
Cc1noc(NS(=O)(=O)c2ccc(NC(=O)/C=C/c3ccccc3)cc2)c1C | -1 | 0 | 6 | nt | -3 | -10 | nt
Cc1nc2ccccc2c2oc(C(=O)NCCN3CCCCC3C)cc12 (configuration not stated) | -6 | 1 | -6 | 37 | 2 | -9 | nt
Oc1ccc(/C=N/Nc2nc(-c3ccc(Cl)cc3)cc(C(F)(F)F)n2)cc1 | -5 | 5 | 3 | 102* | 3 | -16 | 98*
Cc1ccc(Nc2nc(N)c([N+](=O)[O-])c(NCc3ccccc3)n2)cc1 | 6 | 2 | -11 | 104* | 17 | 9 | 35
COc1ccc(CNC(=O)[C@@H]2CC=C[C@@H]3CCN(Cc4ccc(Cl)c(Cl)c4)C(=O)[C@@H]32)cc1 | 4 | -2 | 10 | nt | -2 | 13 | nt
Cc1ccc(Nc2ccccc2)cc1 | -4 | 3 | -9 | 0 | 2 | -6 | nt
OC(COCC(F)(F)C(F)(F)C(F)(F)C(F)F)Cn1c2ccccc2c2ccccc21 (configuration not stated) | -3 | 4 | 5 | 108* | 2 | -10 | 110*
O=[N+]([O-])c1cccc(-c2nnc(-c3ccccc3F)o2)c1 | -84 | 7 | -68 | nt | -3 | -95 | nt
OC1(c2ccc(Br)cc2)CCNCC1 | 2 | 0 | -8 | 101* | 1 | 5 | 25
CCOC(=O)c1c(C)[nH]c(N=Nc2ccc(OC)cc2)c1C | -116 | 5 | -81 | 62 | 2 | -119 | nt
O=C(c1ccc2c3c(cccc13)C(=O)N(O)C2=O)N1CCCCC1 | 5 | -6 | -3 | 98* | 4 | -14 | 109*
COC(=O)c1ccc2c(=O)n(NC(=O)C(c3ccccc3)c3ccccc3)c(=S)[nH]c2c1 | -7 | 2 | 1 | 102* | 0 | 9 | 31
C[C@H](NC(=O)c1nc[nH]c1C(=O)N[C@@H](CCCCN)C(=O)OC(C)(C)C)C(=O)OCc1ccccc1 | 6 | 2 | -10 | nt | -3 | -3 | nt
COc1ccc(CNS(=O)(=O)c2ccc3c(c2)N(C(C)=O)CC(C)S3)cc1 (configuration not stated) | -24 | -1 | -7 | nt | -6 | 26 | nt
Cc1ccc(S(=O)(=O)N(CCC(=O)NCc2ccccc2F)c2ccccc2)cc1 | -15 | 0 | 3 | nt | -2 | -4 | nt
CCOC(=O)C1CCCN(C(=O)CSc2nnnn2C)C1 (configuration not stated) | -12 | 0 | -3 | nt | -2 | -4 | nt
CCN1CCN(Cc2ccc(NC(=O)c3cc(NC(=O)c4cncc(-c5ccc(C#N)cc5)c4)cc(OC)c3)cc2C(F)(F)F)CC1 | 22 | 3 | 10 | 107* | -9 | -7 | 60
COCCCN(C(=O)c1cc2c(s1)CCCCC2)c1c(N)n(Cc2ccccc2)c(=O)[nH]c1=O | 17 | 2 | -13 | nt | -1 | 7 | nt
SMILES | 697 NFkB inh | CHOP UPR activ | Gli-Sufu antag | CHOP inhibitor | XBP1 UPR activ | Jurkat NFkB inh | CHOP confirm
O=C(N/N=C/c1ccc([N+](=O)[O-])s1)c1cccc(Br)c1 | 0 | -2 | 27 | 97* | 1 | 10 | 61
COc1ccc(-n2c(CCC(=O)O)ccc2-c2ccccc2)cc1 | -7 | 3 | -11 | -4 | 0 | -4 | nt
COc1ccc(OC)c(NC(=O)c2csc(Cl)c2OC)c1 | 11 | 1 | -4 | nt | 1 | 3 | nt
Cc1ccc(OCC(=O)N/N=C/c2cn[nH]c2-c2ccc(Cl)c(Cl)c2)cc1 | 1 | -1 | -12 | 99* | -1 | 1 | 72*
Cc1ccc(NC(=O)CCS(=O)(=O)c2ccc3c(c2)NC(=O)C(C)S3)nc1 (configuration not stated) | -30 | 0 | -4 | nt | -2 | -23 | nt
CCOC(=O)c1c(CC(C)C)csc1NC(C)=O | -3 | 0 | 4 | 56 | 1 | -13 | nt
CS(=O)(=O)c1nc(-c2cccs2)cc(C(F)(F)F)n1 | -37 | -10 | nt | 111* | -7 | 48 | 120*
O=C1c2cccc3c([N+](=O)[O-])ccc(c23)C(=O)N1Cc1cccnc1 | nt | nt | 3 | 110* | nt | nt | -203
COC(=O)C1=C(c2ccc(OC)cc2)OC(=O)C1(C)C | 12 | -1 | -10 | nt | -2 | 10 | nt
COc1ccc(OC)c(N=c2ssnc2Cl)c1 | -16 | 1 | 1 | 107* | 0 | -9 | -6
O=C(Nc1ccc(C(O)(C(F)(F)F)C(F)(F)F)cc1)c1ccc(Cl)c([N+](=O)[O-])c1 | 0 | 3 | -8 | 107* | 3 | -13 | 117*
CCc1nc(NCC2CCCO2)c(C#N)c2c1COC(C)(C)C2 (configuration not stated) | 7 | -1 | -2 | 26 | -2 | 10 | nt
Cn1c(CNC(=O)CNS(=O)(=O)c2ccc(Cl)cc2)cc(=O)n(C)c1=O | 15 | 0 | -5 | nt | -4 | 6 | nt
O=C(CSc1ccc(Cl)cc1)Nc1cccc(-c2nc3ccccc3[nH]2)c1 | -75 | 1 | -39 | 99* | 2 | -30 | -55
CCCn1c(=O)c(C(=O)NNS(=O)(=O)c2ccc(Cl)cc2)c(O)c2ccccc21 | 27 | -1 | 1 | 107* | -3 | -3 | -10
CC(=O)Nc1sc(N/N=C\c2ccccc2)nc1-c1cccs1 | -4 | 0 | -19 | 1 | -2 | -16 | nt
CC(=O)c1c(C)[nH]c(C(=O)OCC(=O)Nc2ccc3c(c2)OCCO3)c1C | -8 | 1 | 0 | nt | -4 | -43 | nt
CC1CCCC(NC(=O)COC(=O)/C=C/c2ccc3c(c2)OCO3)C1C (configuration not stated) | -5 | 1 | -2 | 98* | -1 | -2 | 96*
O=C(c1cc2ccccc2o1)N1CCN(c2ncccn2)CC1 | 8 | 0 | -8 | nt | 2 | -13 | nt
CCN(C(=O)COC(=O)c1ccc([N+](=O)[O-])o1)C1CCCCC1 | 14 | 3 | -7 | nt | 0 | 0 | nt

Screens deposited in PubChem by several laboratories.
